Measured values from PubChem BioAssay.
The source made the active and inactive calls. Cut-off read from the data, not from the text of the source, unless noted: active = inhibition above about 31%; inactive = the rest.

Legend:
[1] = HUVEC growth inhibition – cell-based, human, primary screen (AID 575;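 active = viability at or below 30% in both replicate assays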;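 note: 100% = median of untreated cell wells with 0.1% DMSO on each plate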); conditions: HUVEC proliferation, CellTiter-Glo luminescence, 72 h; at 10 µM; stronger effect = lower value
Outline: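 Test system: primary human umbilical vein endothelial cells; medium: endothelial basal medium with 2% FBS plus growth supplements; dosing: 10 µM compound only; times: 72 h treatment at 37 °C; signal: CTG luminescence; read-out: % viability relative to median vehicle-well signal on each plate; control set: vehicle and MePR control wells; plate: 384-well, collagen-coated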

[2] = H69AR cell proliferation blockers – human, duplicate replicates, primary screen (AID 580;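 active = viability at or under a set limit in both replicates, limit being median viability minus 3 SD, cut at about 48% in these data, passing the limit was not always enough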;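 note: 100% = mean luminescence of untreated wells and 0% = no signal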); conditions: H69AR lung tumor cells viability, ATP luminescence, 72 h; at 10 µM; stronger effect = lower value
[3] = MRP1 drug-resistance reversers in H69AR cells – cell-based, doxorubicin co-treatment, pilot screen (AID 601;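 active = viability loss from added drug above about 55%, and viability with drug at most 40%, in both replicates, limit read from the data, passing the limit was not always enough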); conditions: CellTiter-Glo, 72 h, at 10 µM; for differential viability (reversal): stronger effect = higher value
[4] = yeast transport mutant growth inhibition pilot in 384-well plates, post-Golgi transport modulator project (AID 636); conditions: absorbance 615 nm, about 18 h, stronger effect = higher value
[5] = growth suppression of yeast trafficking mutant, preliminary HTS, modulators of trafficking downstream of Golgi apparatus project, 1536-format plate, OD 615 nm (AID 637; in the data active = inhibition above about 30%); conditions: yeast transport mutant growth, absorbance 615 nm, 18 h; stronger effect = higher value
[6] = H69AR cells + 2 uM doxorubicin, measured here: viability with 2 uM doxorubicin, stronger effect = lower value
[7] = H69AR cells, compound alone cytotoxicity

Row | Compound | viability [1] | viability [2] | differential viability (reversal) ([3]; H69AR cells + 2 uM doxorubicin) | viability [3, 6] | viability [3, 7] | inhibition [4] | inhibition [5]
1 | O=C(NC1CCCCC1)C(c1ccc(Cl)cc1)N(C(=O)c1cnccn1)c1ccc2c(c1)OCO2 (stereo not drawn) | 80.4% (inactive) | 80.2% (inactive) | 4.39% (inactive) | 75.8% | 80.2% | -5.47% (inactive) | -5.71% (inactive)
2 | O=C1CC(Sc2nnc(-c3ccccc3)o2)C(=O)N1c1ccccc1 (stereo not drawn) | 96.3% (inactive) | 2.27% (active) | -6.77% (inactive) | 9.04% | 2.27% | -6.13% (inactive) | -1.11% (inactive)
3 | O=C(CN1C(=O)COc2ccccc21)NCCCN1CCN(Cc2ccccc2)CC1 | 98.5% (inactive) | 87.3% (inactive) | 2.35% (inactive) | 85% | 87.3% | 3.51% (inactive) | 22.4% (inactive)
4 | Nc1nc(CN2CCOCC2)cs1 | 101% (inactive) | 100% (inactive) | 3.83% (inactive) | 96.1% | 100% | -1.69% (inactive) | 0.95% (inactive)
5 | CCc1c(C)nc(N2CCN(Cc3ccccc3)CC2)[nH]c1=O | 115% (inactive) | 103% (inactive) | 18.8% (inactive) | 84.6% | 103% | -0.53% (inactive) | 0.32% (inactive)
6 | COCCNC(=O)c1ccc(Cl)c(Cl)c1 | 108% (inactive) | 102% (inactive) | 17% (inactive) | 85% | 102% | -3.16% (inactive) | -0.16% (inactive)
7 | O=C(Nc1ccc2c(c1)C(=O)N(C1CCCCC1)C2=O)C1CCCO1 (stereo not drawn) | 90.8% (inactive) | 90.9% (inactive) | -1.69% (inactive) | 92.6% | 90.9% | -3.33% (inactive) | -0.63% (inactive)
8 | CCOc1ncccc1C(=O)Nc1ccc2c(C)cc(=O)oc2c1 | 84.1% (inactive) | 93.5% (inactive) | 1.12% (inactive) | 92.4% | 93.5% | -3.77% (inactive) | 6.51% (inactive)
9 | Nc1nc(Nc2ccc(Cl)cc2Cl)nc(C(F)(F)F)n1 | 73.9% (inactive) | 89.8% (inactive) | 11.7% (inactive) | 78% | 89.8% | -5.6% (inactive) | 11.3% (inactive)
10 | Cc1nc2cc(NC(=O)N3CC4(C)CC3CC(C)(C)C4)ccc2n1C (stereo not drawn) | 100% (inactive) | 89.7% (inactive) | 7.53% (inactive) | 82.2% | 89.7% | -6.71% (inactive) | -8.1% (inactive)
11 | C=Cn1c(N2CCOCC2)nc2c1c(=O)[nH]c(=O)n2C | 98.8% (inactive) | 97.1% (inactive) | 8.31% (inactive) | 88.8% | 97.1% | -4.8% (inactive) | 1.59% (inactive)
12 | CC(=O)N1CCN(S(=O)(=O)c2ccc(S(=O)(=O)NCC(C)C)cc2)CC1 | 111% (inactive) | 88.5% (inactive) | 2.16% (inactive) | 86.4% | 88.5% | -5.73% (inactive) | 0.16% (inactive)
13 | C=CCC(Nc1ccco1)c1ccccc1 (stereo not drawn) | 95.8% (inactive) | 102% (inactive) | 14.1% (inactive) | 87.8% | 102% | -3.55% (inactive) | -0.32% (inactive)
14 | CCOCCCNC(=O)c1ccc2c(c1)ncn2C1CCCC1 | 91% (inactive) | 95.8% (inactive) | 7.26% (inactive) | 88.5% | 95.8% | 2.24% (inactive) | -3.81% (inactive)
15 | CCNc1ccc2c(Cl)cc(=O)oc2c1 | 68.2% (inactive) | 79.8% (inactive) | 5.29% (inactive) | 74.5% | 79.8% | -5.73% (inactive) | -1.59% (inactive)
16 | CCOC(=O)C1CCN(C(=O)CN(Cc2ccccc2)S(C)(=O)=O)CC1 | 112% (inactive) | 92.1% (inactive) | -1.19% (inactive) | 93.3% | 92.1% | -6.4% (inactive) | 2.7% (inactive)
17 | CC1Cc2ccccc2N1C(=O)Cc1cccs1 (stereo not drawn) | 84.8% (inactive) | 108% (inactive) | 16.1% (inactive) | 92.3% | 108% | -1.71% (inactive) | 2.06% (inactive)
18 | O=C(Nc1ccc2c(c1)OCO2)c1cccc(Cl)c1 | 71.4% (inactive) | 104% (inactive) | 13.2% (inactive) | 90.3% | 104% | -3.87% (inactive) | 16.8% (inactive)
19 | CC1(c2ccncc2)Nc2ccccc2-c2nc3ccccc3n21 (stereo not drawn) | 92.4% (inactive) | 99.2% (inactive) | -2.33% (inactive) | 101% | 99.2% | -1.45% (inactive) | -0.95% (inactive)
